The source made the active and inactive calls. No cut-off for these calls is given here.
What was measured:
A549 [1] = assay: Growth inhibition of human A549 cells by SRB assay; type: functional
[2] = Growth inhibition of human Gurav cells by SRB assay; type: functional
HOP-62 = assay: Growth inhibition of human HOP62 cells by SRB assay; type: functional
MCF7 = assay: Growth inhibition of human MCF7 cells by SRB assay; type: functional
ZR-75-1 = assay: Growth inhibition of human ZR-75-1 cells by SRB assay; type: functional
A2780 = assay: Growth inhibition of human A2780 cells by SRB assay; type: functional
[3] = Growth inhibition of human DWD cells by SRB assay; type: functional
KB = assay: Growth inhibition of human KB cells by SRB assay; type: functional
COLO 205 = assay: Growth inhibition of human COLO205 cells by SRB assay; type: functional
PC-3 = assay: Growth inhibition of human PC3 cells by SRB assay; type: functional
SiHa = assay: Growth inhibition of human SiHa cells by SRB assay; type: functional
A549 [4] = assay: Cell cycle arrest in human A549 cells assessed as accumulation at G2/M phase at 5 uM after 48 hrs by propidium iodide staining-based flow cytometric analysis; type: functional
How it was run: (§1)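 A549 cells treated 48 h (5 μM test agents; 1 μM standard), trypsin-EDTA harvest, PBS wash, fixed in ice-cold 70% ethanol at 4 °C for 30 min, then stained 30 min at room temperature in the dark with propidium iodide/trisodium citrate/Triton X-100 solution. DNA content by flow cytometry; G2/M fraction compared with untreated control.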

Bos taurus = organism: Bos taurus; assay: Inhibition of bovine tubulin polymerization after 1 hr at 1 min interval by fluorescence assay
How it was run: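 Bovine brain tubulin, 2 mg/mL, in PEM buffer (80 mM PIPES, 0.5 mM EGTA, 2 mM MgCl2, pH 6.9) with fluorescent reporter, compounds at 3 μM, 37 °C. Reaction started by adding 1 mM GTP. Polymerization followed as fluorescence gain (ex 360/em 420 nm), read every 1 min for 1 h. Nocodazole as positive control.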

A549 [5] = assay: Inhibition of alpha-tubulin in human A549 cells assessed as ratio of free to polymerized tubulin at 5 uM after 24 hrs by densitometric analysis relative to control; type: cell-based
How it was run: (§2)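 A549 cells exposed 24 h (5 μM test agents; 1 μM nocodazole or taxol). Spun 15000g, 30 min, 22 °C to give soluble and polymerized fractions. α-Tubulin Western blot; band densitometry as soluble/polymerized ratio.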

A549 [6] = assay: Inhibition of alpha-tubulin in human A549 cells assessed as ratio of free to polymerized tubulin at 1 uM after 24 hrs by densitometric analysis relative to control; type: cell-based; how it was run: as §2
A549 [7] = assay: Cell cycle arrest in human A549 cells assessed as accumulation at G2/M phase at 1 uM after 48 hrs by propidium iodide staining-based flow cytometric analysis relative to control; type: functional; how it was run: as §1

Structure (SMILES)	GI50 (A549 [1]) [µM]	GI50 [2] [µM]	GI50 (HOP-62) [µM]	GI50 (MCF7) [µM]	GI50 (ZR-75-1) [µM]	GI50 (A2780) [µM]	GI50 [3] [µM]	GI50 (KB) [µM]	GI50 (COLO 205) [µM]	GI50 (PC-3) [µM]	GI50 (SiHa) [µM]	Activity (A549 [4])	inhibition (Bos taurus) [%]	fold change (FC) (A549 [5])	fold change (FC) (A549 [6])	Activity (A549 [7])
COc1cc(-c2ccc(-c3ccc(-c4nc5cc(C)ccc5[nH]4)cc3)cc2)cc(OC)c1OC	< 0.1	0.17	2.37	0.17	0.19	0.19	0.17	2.11	0.19	0.18	0.17	Active	48.8	1.3	–	–
COc1cc(-c2ccc(-c3ccc(-c4nc5c(O)cccc5[nH]4)cc3)cc2)cc(OC)c1OC	< 0.1	0.17	0.19	< 0.1	0.19	0.17	0.19	2.11	0.19	0.17	0.17	Active	98.3	1.4	–	–
CC(=O)O[C@H]1C(=O)[C@@]2(C)[C@H]([C@H](OC(=O)c3ccccc3)[C@]3(O)C[C@H](OC(=O)[C@H](O)[C@@H](NC(=O)c4ccccc4)c4ccccc4)C(C)=C1C3(C)C)[C@]1(OC(C)=O)CO[C@@H]1C[C@@H]2O	–	–	–	–	–	–	–	–	–	–	–	–	–	–	0.5	–
COC(=O)Nc1nc2cc(C(=O)c3cccs3)ccc2[nH]1	–	–	–	–	–	–	–	–	–	–	–	–	58.9	–	1.5	Active
Cc1ccc2[nH]c(-c3ccc(-c4ccc(-c5ccc(C(F)(F)F)cc5)cc4)cc3)nc2c1	3.52	12	24.2	31	2.41	12.3	38.2	41.2	30.6	2.01	33.2	–	–	–	–	–
COc1ccc(-c2ccc(-c3ccc(-c4nc5c(O)cccc5[nH]4)cc3)cc2)cc1	7.69	6.63	3.21	3.11	8.2	8.64	6.4	4.9	1.63	6.61	4.8	–	–	–	–	–
Cc1ccc2[nH]c(-c3ccc(-c4ccc(-c5ccc(OC(F)(F)F)cc5)cc4)cc3)nc2c1	3.56	11	24.2	31	2.41	12.3	41.1	41.2	30.6	2.01	28.3	–	–	–	–	–
Oc1ccc(-c2ccc(-c3ccc(-c4nc5c(O)cccc5[nH]4)cc3)cc2)cc1	0.17	0.19	2.41	0.19	2.65	2.92	2.7	3.19	2.6	0.19	2.41	Active	36.3	1.1	–	–
Oc1cccc2[nH]c(-c3ccc(-c4ccc(-c5ccc(OC(F)(F)F)cc5)cc4)cc3)nc12	0.19	3.6	2.27	2.21	3.8	2.9	3.1	3.31	8.32	7.41	8.41	–	–	–	–	–
Cc1ccc2[nH]c(-c3ccc(-c4ccc(-c5ccc(F)cc5)cc4)cc3)nc2c1	6.03	16.5	33.5	30.2	35	24.6	33.1	24.9	100	100	41	–	–	–	–	–
COc1ccc(-c2ccc(-c3ccc(-c4nc5ccccc5[nH]4)cc3)cc2)cc1OC	7.6	9.23	4.2	7.6	39.7	21.6	42.1	9.25	41.2	47.1	6.2	–	–	–	–	–
Oc1cccc2[nH]c(-c3ccc(-c4ccc(-c5ccc(C(F)(F)F)cc5)cc4)cc3)nc12	3.61	3.19	3.2	2.31	5.11	6.1	3.18	4.32	3.41	2.26	3.72	–	–	–	–	–
